Laboratory results published in ChEMBL document CHEMBL1154198, “Chemical genetics of Plasmodium falciparum” (Nature, 2010).

How the values were obtained:
[1] = ST_JUDE: Cytotoxicity using luciferase to measure ATP as an indicator of the viability of human epithelial embryonic kidney cells (HEK293); assay type: toxicity, cell-based
[2] = ST_JUDE: Cytotoxicity using luciferase to measure ATP as an indicator of the viability of human foreskin fibroblast cells (BJ); assay type: toxicity, cell-based
[3] = test system: Plasmodium falciparum; assay: ST_JUDE: Cytotoxicity against Plasmodium falciparum SB-A6; assay type: functional, organism-based
[4] = test system: Plasmodium falciparum; assay: ST_JUDE: Plasmodium falciparum 3D7 EC50 (uM) as measured by SYBR green dye; assay type: functional, organism-based
[5] = test system: Leishmania major; assay: ST_JUDE: Cytotoxicity using Alamar Blue to measure viability of Leishmania major; assay type: functional, organism-based
In short: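 L. major promastigotes; drug susceptibility read with Alamar Blue.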

[6] = test system: Trypanosoma brucei; assay: ST_JUDE: Cytotoxicity using luciferase to measure ATP as an indicator of the viability of Trypanosoma brucei; assay type: functional, organism-based
[7] = test system: Plasmodium falciparum; assay: ST_JUDE: Cytotoxicity against Plasmodium falciparum K1; assay type: functional, organism-based
In short: (§1)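 Asexual P. falciparum grown in human erythrocytes, exposed to compounds for 72 h, and growth read as the DNA quantity in treated versus control cultures. Dose-response run at 12 concentrations from 10 μM to 5 nM.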

[8] = test system: Plasmodium falciparum; assay: ST_JUDE: Plasmodium falciparum K1 EC50 (uM) as measured by SYBR green dye; assay type: functional, organism-based
[9] = ST_JUDE: Cytotoxicity using luciferase to measure ATP as an indicator of the viability of human Burkitt''s lymphoma lymphoblast cells (Raji); assay type: toxicity, cell-based
[10] = ST_JUDE: Cytotoxicity using luciferase to measure ATP as an indicator of the viability of human epithelial hepatocellular carcinoma cells (HepG2); assay type: toxicity, cell-based
[11] = test system: Plasmodium falciparum; assay: ST_JUDE: Cytotoxicity against Plasmodium falciparum W2; assay type: functional, organism-based
[12] = test system: Plasmodium falciparum; assay: ST_JUDE: Cytotoxicity against Plasmodium falciparum 3D7; assay type: functional, organism-based; in short: as §1
[13] = test system: Plasmodium falciparum; assay: ST_JUDE: Cytotoxicity against Plasmodium falciparum D10 transfected with yeast DHOD; assay type: functional, organism-based
[14] = test system: Toxoplasma gondii; assay: ST_JUDE: Growth inhibition of to Toxoplasma gondii, in human U-2OS cells, as measured by luciferase.; assay type: functional, organism-based; settings: RH, U2OS
In short: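 T. gondii parasites engineered to express luciferase; drug sensitivity read by luminescence.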

[15] = test system: Plasmodium falciparum; assay: ST_JUDE: Cytotoxicity against Plasmodium falciparum V1/S; assay type: functional, organism-based
[16] = test system: Plasmodium falciparum; assay: ST_JUDE: Cytotoxicity against Plasmodium falciparum Dd2; assay type: functional, organism-based

Row | Structure (SMILES) | EC50 [1] | EC50 [2] | EC50 [3] | EC50 [4] | EC50 [5] | EC50 [6] | EC50 [7] | EC50 [8] | EC50 [9] | EC50 [10] | EC50 [11] | EC50 [12] | EC50 [13] | EC50 [14] | EC50 [15] | EC50 [16]
1 | Cc1ccc(C)c(NC(=O)CC2C(=O)N(c3ccccc3)C(=S)N2Cc2ccco2)c1 (stereo not drawn) | > 44.1 µM | > 44.1 µM | 0.385 µM | 0.259 µM | > 18.9 µM | > 42.3 µM | 2.72 µM | 0.395 µM | 41 µM | > 44.1 µM | 0.292 µM | 2.51 µM | 0.449 µM | > 24.1 µM | 0.361 µM | 0.428 µM
2 | CCCCCCCCCC[n+]1ccccc1 | > 48.9 µM | > 48.9 µM | 2.88 µM | 1.31 µM | > 20.9 µM | > 46.9 µM | 3.6 µM | 1.53 µM | 9.31 µM | > 48.9 µM | 0.899 µM | 2.29 µM | 3.93 µM | > 26.8 µM | 9.36 µM | 1.15 µM
3 | CC[n+]1c(/C=C/c2ccc(N(C)C)cc2)ccc2cc(OC)ccc21 | > 23.2 µM | > 23.2 µM | 0.702 µM | 1.69 µM | 0.0005 µM | 0.343 µM | 0.471 µM | 0.707 µM | 0.529 µM | 2.99 µM | 0.0922 µM | 0.247 µM | 0.372 µM | > 12.7 µM | 0.43 µM | 0.174 µM
4 | CCCCCCn1c(=N)n(CC(O)COc2ccccc2C)c2ccccc21 (stereo not drawn) | 20.3 µM | 16.8 µM | 4.67 µM | 1.26 µM | > 23.4 µM | 3.73 µM | 1.43 µM | 0.715 µM | 12.6 µM | 6.98 µM | 1.29 µM | 2.2 µM | 6.57 µM | 13.9 µM | 2.09 µM | 1.11 µM
5 | COc1ccc2c(c1)N(C)/C(=C/c1cccc[n+]1C)S2 | > 15.7 µM | > 15.7 µM | 1.26 µM | 0.186 µM | 0.0088 µM | 0.643 µM | 0.386 µM | 0.152 µM | 6.52 µM | > 15.7 µM | > 4.04 µM | 0.441 µM | 2.46 µM | > 8.63 µM | 1.5 µM | 0.472 µM
6 | CCc1ccc(S(=O)(=O)NC2=C/C(=N\c3ccccc3)C(=O)c3ccccc32)cc1 | 5.21 µM | 5.65 µM | 0.34 µM | 0.557 µM | > 13.2 µM | 1.46 µM | 0.276 µM | 0.472 µM | 2.66 µM | 4.29 µM | 0.484 µM | 0.284 µM | 0.373 µM | > 16.9 µM | 0.404 µM | 0.575 µM
7 | CCOc1ccc2nc(C)cc(Nc3ccc(Cl)cc3)c2c1 | 21.2 µM | 8.78 µM | 0.295 µM | 0.444 µM | 0.379 µM | 8.1 µM | 4.08 µM | 1.34 µM | 19.8 µM | 7.26 µM | 0.755 µM | 1.07 µM | 0.536 µM | > 21.7 µM | 2.77 µM | 0.577 µM
8 | Nc1ccc(-c2nc3cc(-c4ccc5[nH]c(-c6ccc(N)cc6)nc5c4)ccc3[nH]2)cc1 | > 38.3 µM | > 38.3 µM | 0.108 µM | 0.264 µM | > 16.4 µM | 2.52 µM | 0.201 µM | 0.174 µM | > 38.3 µM | 8.94 µM | 0.0779 µM | 0.221 µM | 0.12 µM | > 21 µM | 0.153 µM | 0.165 µM
9 | O=S(=O)(c1ccc(Cl)cc1)N1CCN(C(=S)NCc2ccco2)CC1 | > 30.1 µM | > 30.1 µM | 4.46 µM | 1.51 µM | > 12.9 µM | 24.9 µM | 1.15 µM | 1.27 µM | > 30.1 µM | > 30.1 µM | 0.82 µM | 0.864 µM | 3.49 µM | > 16.5 µM | 2.4 µM | 0.849 µM
10 | C=CCN1C=CC=C/C1=C\c1sc2ccccc2[n+]1CC | > 21.6 µM | > 21.6 µM | 1.6 µM | 2.31 µM | 0.0122 µM | 2.67 µM | 1.89 µM | 1.44 µM | 2.82 µM | > 21.6 µM | > 5.54 µM | 1.29 µM | 2.92 µM | > 11.8 µM | 2 µM | 0.92 µM
11 | Oc1ccc(Br)cc1CN1CCN(Cc2ccccc2F)CC1 | > 36.1 µM | > 36.1 µM | 2.77 µM | 0.719 µM | > 15.5 µM | 27.2 µM | 0.745 µM | 0.334 µM | > 36.1 µM | > 36.1 µM | 1.61 µM | 2.06 µM | 3.66 µM | > 19.8 µM | 0.936 µM | 1.79 µM
12 | CCOc1ccc(NC(=O)C2c3ccccc3C(=O)N(CC(C)C)C2c2cccs2)cc1 (stereo not drawn) | > 42.8 µM | > 42.8 µM | 0.353 µM | 0.133 µM | > 18.3 µM | 6.89 µM | 0.294 µM | 0.147 µM | > 42.8 µM | > 42.8 µM | 0.134 µM | 0.258 µM | 0.368 µM | > 23.5 µM | 0.503 µM | 0.362 µM
13 | CC(O)(c1ccc(Cl)cc1)C(CN1CCCCC1)c1ccccc1 (stereo not drawn) | > 50.6 µM | > 50.6 µM | 4.24 µM | 0.916 µM | > 21.6 µM | 24 µM | 0.652 µM | 0.267 µM | > 50.6 µM | > 50.6 µM | 7.8 µM | 2.2 µM | 5.33 µM | > 27.7 µM | 1.31 µM | 1.26 µM
